The values below come from ChEMBL document CHEMBL1145606, “Discovery of amino-acetonitrile derivatives, a new class of synthetic anthelmintic compounds” (2008).

SMILES strings stand for the structures.

Holding throughout (type): functional
Test [1] deals with Haemonchus contortus. Briefly: Anthelmintic activity against Haemonchus contortus infected in gerbils assessed as reduction in worm count at 1 mg/kg, po. Also noted: scale not given: the % may be the effect or the level left. The essentials:
(§1)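 Gerbils (Meriones unguiculatus) were artificially infected with H. contortus larvae 6 days, or T. colubriformis larvae 5 days, before treatment. They were then dosed orally or subcutaneously, and controls received a placebo formulation. Three days post-treatment the animals were sacrificed and dissected for worm recovery.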

The test system of test [2] is Trichostrongylus colubriformis. The test is described as follows: Anthelmintic activity against levamisole-resistant Trichostrongylus colubriformis isolate by larva development assay. The essentials:
(§2)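 Larval development assay: test compounds were embedded in an agar-based nutritive medium that supports development from eggs to third-stage larvae (L3). Plates were incubated for 6 days at 28 °C and 80% relative humidity, and egg hatching and larval development were recorded. Values are means of three experiments.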

The test system of test [3] is Haemonchus contortus. The test is described as follows: Anthelmintic activity against benzimidazole-resistant Haemonchus contortus isolate by larva development assay. The procedure, abridged:
as §2

Test [4] deals with Trichostrongylus colubriformis. Briefly: Anthelmintic activity against Trichostrongylus colubriformis infected in gerbils assessed as reduction in worm count at 1 mg/kg, po. Also noted: scale not given: the % may be the effect or the level left. The procedure, abridged:
as §1

For test [5], the system named is Trichostrongylus colubriformis. The test is described as follows: Anthelmintic activity against Trichostrongylus colubriformis infected in gerbils assessed as reduction in worm count at 1 mg/kg, sc. The arrangement: scale not given: the % may be the effect or the level left. Conditions: route subcutaneous. The essentials:
as §1

The test system of test [6] is Haemonchus contortus. Briefly: Anthelmintic activity against Haemonchus contortus infected in gerbils assessed as reduction in worm count at 1 mg/kg, sc. As to conditions: route subcutaneous. The arrangement: scale not given: the % may be the effect or the level left. The essentials: as §1
Test [7] deals with Haemonchus contortus. Briefly: Anthelmintic activity against Haemonchus contortus infected in gerbils assessed as reduction in worm count at 3.2 mg/kg, po. The arrangement: scale not given: the % may be the effect or the level left. The essentials:
as §1

Test [8] relates to Trichostrongylus colubriformis. The test is described as follows: Anthelmintic activity against Trichostrongylus colubriformis infected in gerbils assessed as reduction in worm count at 3.2 mg/kg, po. The arrangement: scale not given: the % may be the effect or the level left. The essentials:
as §1

For test [9], the system named is Trichostrongylus colubriformis. Briefly: Anthelmintic activity against Trichostrongylus colubriformis infected in gerbils assessed as reduction in worm count at 10 mg/kg, po. The arrangement: scale not given: the % may be the effect or the level left. The essentials: as §1
The subject of test [10] is Haemonchus contortus. Briefly: Anthelmintic activity against Haemonchus contortus infected in gerbils assessed as reduction in worm count at 10 mg/kg, po. The arrangement: scale not given: the % may be the effect or the level left. The essentials: as §1

As for `CC(C#N)(COc1ccc(C#N)cc1C(F)(F)F)NC(=O)c1ccc(OC(F)(F)F)cc1` (stereo unspecified), the Activity in [1] is recorded as 95%; in [4], 98%; in test [5], 97%; in test [6] it was 91%. Besides, the EC100 in test [2] is recorded as 0.1 ppm; in [3], 0.032 ppm.
Regarding `CC(C#N)(COc1ccc(C#N)cc1C(F)(F)F)NC(=O)c1ccc(C(F)(F)F)cc1` (stereo unspecified), the Activity came to 97% in test [1] and 91% in [4]. For the same compound, the EC100 in [2] and in test [3] was 0.1 ppm throughout.
For the compound `CC(C#N)(COc1cc(F)c(F)cc1Br)NC(=O)c1ccc(OC(F)(F)F)cc1` (stereo unspecified), the EC100 in test [2] is listed as 0.032 ppm; in test [3], 0.01 ppm. Besides, the values for the Activity in [7] and in [8] were 100% and 97%, respectively.
`CC(C#N)(COc1ccccc1Cl)NC(=O)c1ccc(OC(F)(F)F)cc1` (stereo unspecified): the EC100 in test [2] and in test [3] was 0.032 ppm throughout.
On to `CC(C#N)(COc1ccccc1Cl)NC(=O)c1ccccc1C(F)(F)F` (stereo unspecified), for which the EC100 in [2] and in [3] was more than 10 ppm in each case.
Consider `CC(C#N)(COc1cc(Cl)ccc1Cl)NC(=O)c1ccc(OC(F)(F)F)cc1` (stereo unspecified), for which the EC100 in test [2] was found to be 0.032 ppm; in test [3], 0.01 ppm. The Activity was determined as 68% in test [7] and 89% in [8].
Turning to `CC(C#N)(COc1ccc(Cl)cc1Cl)NC(=O)c1ccc(OC(F)(F)F)cc1` (stereo unspecified), the EC100 in test [2] and in [3] was 0.1 ppm each time. The results for the Activity in [9] and in test [10] were 100% and 94%, respectively.
For the compound `CC(C#N)(COc1ccccc1Br)NC(=O)c1ccc(OC(F)(F)F)cc1` (stereo unspecified), the EC100 in test [2] and in test [3] was 0.032 ppm in each case. For the same compound, the Activity is reported as 99% in test [9] and 97% in test [10].
For `CC(C#N)(COc1ccccc1F)NC(=O)c1ccc(C(F)(F)F)cc1` (stereo unspecified), the EC100 in [2] and in [3] was 1 ppm in each case.
Take `CC(C#N)(COc1ccccc1C(F)(F)F)NC(=O)c1ccc(OC(F)(F)F)cc1` (stereo unspecified): the EC100 in test [2] and in test [3] was 0.01 ppm in each case. The Activity amounted to 97% in test [9] and 98% in test [10].
In the case of `CC(C#N)(COc1ccccc1Cl)NC(=O)c1ccc(Cl)cc1` (stereo unspecified), the EC100 in [2] and in test [3] was 0.32 ppm each time.
On to `Cc1ccc(C(=O)NC(C)(C#N)COc2ccccc2Cl)cc1` (stereo unspecified), for which the EC100 in test [2] and in [3] was more than 10 ppm in each case.
Take `CC(C#N)(COc1ccc(C(F)(F)F)cc1)NC(=O)c1ccc(C(F)(F)F)cc1` (stereo unspecified): the EC100 in [2] and in test [3] was more than 10 ppm throughout.
Turning to `CC(C#N)(COc1cccc(Cl)c1Cl)NC(=O)c1ccc(C(F)(F)F)cc1` (stereo unspecified), the EC100 in test [2] and in [3] was 0.1 ppm each time. Moreover, the values for the Activity in test [9] and in [10] were 67% and 84%, respectively.
`CCc1ccccc1OCC(C)(C#N)NC(=O)c1ccc(OC(F)(F)F)cc1` (stereo unspecified): the EC100 in test [2] and in [3] was 0.32 ppm in each case.
With `CC(C#N)(COc1cc(F)ccc1Br)NC(=O)c1ccc(OC(F)(F)F)cc1` (stereo unspecified), the EC100 in test [2] is 0.1 ppm; in [3], 0.01 ppm. The Activity in test [7] was 90%; in [8], 99%.
As to `CC(C#N)(COc1ccc(C#N)cc1C(F)(F)F)NC(=O)c1ccc(SC(F)(F)F)cc1` (stereo unspecified), the Activity in test [1] worked out at 90%; in [4] it was 98%; in [5], 86%; in [6], 92%. The EC100 in test [2] and in test [3] was 0.032 ppm in each case.
`CC(C#N)(COc1ccccc1Cl)NC(=O)c1ccc(C(F)(F)F)cc1F` (stereo unspecified): the EC100 in test [2] and in test [3] was 0.32 ppm in each case.
Take `CC(C#N)(COc1cc(F)ccc1Cl)NC(=O)c1ccc(OC(F)(F)F)cc1` (stereo unspecified): the EC100 in test [2] is 0.032 ppm; in test [3], 0.01 ppm. Moreover, the Activity in [7] worked out at 92%; in test [8], 79%.
For the compound `CC(C#N)(COc1cc(C#N)ccc1C(F)(F)F)NC(=O)c1ccc(C(F)(F)F)cc1` (stereo unspecified), the Activity is reported as 97% in test [1], 87% in [4], 72% in test [5] and 90% in test [6]. In addition, the EC100 in test [2] stood at 0.1 ppm; in test [3] it was 0.032 ppm.
For the compound `C[C@@](C#N)(COc1cc(C#N)ccc1C(F)(F)F)NC(=O)c1ccc(SC(F)(F)F)cc1`, the figures for the EC100 in [2] and in test [3] were more than 10 ppm and 10 ppm, respectively.
As for `CC(C#N)(COc1ccccc1Cl)NC(=O)c1ccc(F)cc1` (stereo unspecified), the EC100 turned out to be 1 ppm in [2] and 3.2 ppm in test [3].
As to `CC(C#N)(COc1c(F)cc(F)cc1F)NC(=O)c1ccc(OC(F)(F)F)cc1` (stereo unspecified), the EC100 in test [2] and in [3] was more than 10 ppm each time.
As for `CC(C#N)(COc1cc(C#N)ccc1C(F)(F)F)NC(=O)c1ccc(OC(F)(F)F)cc1` (stereo unspecified), the Activity in test [1] stood at 95%; in [4], 85%; in test [5], 75%; in test [6], 97%. Also, the EC100 in test [2] was determined as 0.032 ppm; in test [3], 0.01 ppm.
In the case of `CC(C#N)(COc1ccccc1)NC(=O)c1ccc(C(F)(F)F)cc1` (stereo unspecified), the EC100 in test [2] and in test [3] was more than 10 ppm each time.
For the compound `CC(C#N)(COc1ccccc1Cl)NC(=O)c1cccc(OC(F)(F)F)c1` (stereo unspecified), the EC100 is given as 10 ppm in test [2] and more than 10 ppm in test [3].
As to `CC(C#N)(COc1ccccc1C(F)(F)F)NC(=O)c1ccc(-c2ccccc2)cc1` (stereo unspecified), the EC100 in [2] and in test [3] was more than 10 ppm in each case.
In the case of `CC(C#N)(COc1c(Cl)cccc1Cl)NC(=O)c1ccc(C(F)(F)F)cc1` (stereo unspecified), the EC100 in [2] and in test [3] was more than 10 ppm each time.
Take `CC(C#N)(COc1ccccc1Cl)NC(=O)c1ccc(C(F)(F)F)cc1` (stereo unspecified): the EC100 in test [2] and in [3] was 0.032 ppm throughout. Moreover, the Activity stood at 19% in [9] and 88% in test [10].
Take `CC(C#N)(COc1cc(F)c(F)cc1C(F)(F)F)NC(=O)c1ccc(SC(F)(F)F)cc1` (stereo unspecified): the Activity came out at 84% in [1], 98% in test [4], 90% in test [5] and 73% in test [6]. Moreover, the EC100 in [2] and in test [3] was 0.032 ppm throughout.
Regarding `CC(C#N)(COc1cccc(F)c1)NC(=O)c1ccc(OC(F)(F)F)cc1` (stereo unspecified), the values for the EC100 in test [2] and in [3] were 1 ppm and 0.32 ppm, respectively.
As for `CC(C#N)(COc1cc(F)c(F)cc1C(F)(F)F)NC(=O)c1ccc(C(F)(F)F)cc1` (stereo unspecified), the Activity in [1] was 89%; in test [4], 91%; in test [5], 90%; in [6] it was 94%. Moreover, the EC100 in test [2] and in test [3] was 0.032 ppm each time.
Regarding `CC(C#N)(COc1cc(C#N)ccc1C(F)(F)F)NC(=O)c1ccc(SC(F)(F)F)cc1` (stereo unspecified), the Activity in [1] is on record as 100%; in test [4], 100%; in test [5] it was 84%; in [6], 99%. Moreover, the EC100 turned out to be 0.032 ppm in test [2] and 0.01 ppm in test [3].
Take `CC(C#N)(COc1ccccc1C(F)(F)F)NC(=O)c1ccccc1` (stereo unspecified): the EC100 in [2] is more than 10 ppm; in test [3], 10 ppm.
For `CC(C#N)(COc1ccccc1C(F)(F)F)NC(=O)c1ccc(SC(F)(F)F)cc1` (stereo unspecified), the EC100 in test [2] and in test [3] was 0.032 ppm throughout. Besides, the Activity in test [9] turned out to be 99%; in [10], 77%.
Turning to `CC(C#N)(COc1cc(F)c(F)cc1C(F)(F)F)NC(=O)c1ccc(OC(F)(F)F)cc1` (single isomer, unassigned; (+)), the values for the EC100 in test [2] and in [3] were 3.2 ppm and 1 ppm, respectively.
With `CC(C#N)(COc1cc(F)c(F)cc1C(F)(F)F)NC(=O)c1ccc(OC(F)(F)F)cc1` (single isomer, unassigned; (-)), the EC100 in [2] is recorded as 0.01 ppm; in [3], 0.0032 ppm.
Turning to `CC(C#N)(COc1cc(F)c(F)cc1C(F)(F)F)NC(=O)c1ccc(OC(F)(F)F)cc1` (stereo in doubt; 19), the Activity in test [1] is 99%; in [4] it was 73%; in test [5], 75%; in test [6], 99%. The results for the EC100 in [2] and in [3] were 0.032 ppm and 0.01 ppm, respectively.
As for `c1ccc([C@H]2CN3CCSC3=N2)cc1` [LEVAMISOLE], the EC100 was determined as 10 ppm in test [2] and 0.32 ppm in test [3].
For `C[C@](C#N)(COc1cc(C#N)ccc1C(F)(F)F)NC(=O)c1ccc(SC(F)(F)F)cc1` [MONEPANTEL], in that order: 0.01 ppm and 0.0032 ppm.
For `c1ccc2[nH]c(-c3cscn3)nc2c1` [THIABENDAZOLE], in that order: 1 ppm and 10 ppm.
